Assay results taken from PubChem BioAssay AID493237 (Broad Institute, 2011).
Where “and” joins values, the source holds several entries; their conditions need not be identical. Identical values can stand only once. Calls of active or inactive are those of the source.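 The calls were made as follows: active = fitted curve reaching 40% activation at a concentration no higher than the top valid dose tested; inconclusive = flat curve between 30 and 70% activation, or poor fit; inactive = the rest, including opposite-direction effects.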

Experiments:
[1] = HRE reporter activators under added iron – cell-based, U2OS, luminescence, dry powder, set 2, mechanism study for HIF pathway activator project, dose response (AID 493237); conditions: U2OS HRE-luciferase reporter, iron condition, luminescence; at 38 µM (top of the series)
Procedure, shortened: (§1)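 System: Human U2OS osteosarcoma cells with stable 3×HRE-driven luciferase reporter | Quantity: 6,000 cells per well | Also added: Ferric nitrate at 50 µM final, added before compound | Dosing: 8-point series in threefold dilution steps | Timing: 24 h plating, then 24 h compound exposure at 37 °C | Measured by: Steady-Glo luminescence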

[2] = test system: U2OS HRE-luciferase reporter, iron condition, luminescence; assay: as above
Procedure, shortened: as §1

Row | Structure (SMILES) | activation [1] | AC40 [2]
1 | Cn1c(-c2ccccc2)cnc1NC(=O)c1cc(-c2ccccc2)on1 | 6.19% (inactive) | –
2 | c1ccc(CNc2nc(-c3ccccn3)nnc2-c2ccccc2)cc1 | – | 9.31 µM
3 | O=C(Nc1nc(-c2ccccc2)cs1)c1cc(-c2ccccc2)on1 | -4.82% (inactive) | –
4 | CN(C)CCNC(=O)c1cc(-c2ccccc2)on1 | 19.3% (inactive) | –
5 | CC(C)(C)CCNc1nc(-c2ccccn2)nnc1-c1ccccc1 | – | 10.2 µM and 8.22 µM
6 | Oc1ccc(CNC2CCc3ccccc32)c2cccnc12 (configuration not stated) | -45.6% (inactive) | –
7 | Cn1c(NC(=O)c2cc(-c3ccccc3)on2)nc2ccccc21 | 7.37% (inactive) | –
8 | O=C(c1cc(-c2ccccc2)on1)N1CCN(c2ccncc2)CC1 | -11.7% (inactive) | –
9 | O=C(c1cc(-c2ccccc2)on1)N1CCC(N2CCCC2)CC1 | -1.29% (inactive) | –
10 | O=C(NCCCN1CCOCC1)c1cc(-c2ccccc2)on1 | – | 10.3 µM
11 | COc1ccccc1N1CCN(Cc2ccc(O)c3ncccc23)CC1 | -35.6% (inactive) | –
12 | O=C(Nc1nc2ccccc2s1)c1cc(-c2ccccc2)on1 | 9.12% (inactive) | –
13 | Clc1cccc(CNc2nc(-c3ccccn3)nnc2-c2ccccc2)c1 | – | 11.6 µM
14 | CN1CCN(C(=O)c2cc(-c3ccccc3)on2)CC1 | -32.3% (inactive) | –
15 | c1ccc(-c2nnc(-c3ccccn3)nc2N2CCC(C3CCCCC3)C2)cc1 (configuration not stated) | -30.3% (inactive) | –
16 | Oc1ccc(CN2CCC(Cc3ccccc3)CC2)c2cccnc12 | -17.9% (inactive) | –
17 | c1ccc(-c2nnc(-c3ccccn3)nc2Nc2cnc3ccccc3n2)cc1 | – | 24.8 µM
18 | c1ccc(-c2nnc(-c3ccccn3)nc2NCC2CCOCC2)cc1 | 137% (inactive) | –
19 | Cc1cccc(CNc2nc(-c3ccccn3)nnc2-c2ccccc2)c1 | – | 8.97 µM
20 | O=C(c1cc(-c2ccccc2)on1)N1CCC(N2CCOCC2)CC1 | -12.6% (inactive) | –
21 | O=C(NCC1CCCCC1)c1cc(-c2ccccc2)on1 | 21.9% (inactive) | –
22 | CC(Nc1nc(-c2ccccn2)nnc1-c1ccccc1)c1ccccc1 (configuration not stated) | – | 10.3 µM

Row | Structure (SMILES) | activation [1] | AC40 [2]
23 | Oc1ccc(CN2CCC3CCCCC3C2)c2cccnc12 (configuration not stated) | -51.1% (inactive) | –
24 | c1ccc(-c2csc(Nc3nc(-c4ccccn4)nnc3-c3ccccc3)n2)cc1 | – | > 38 µM (inactive)
25 | O=C(Nc1nnc(-c2ccccc2)s1)c1cc(-c2ccccc2)on1 | 2.91% (inactive) | –
26 | c1ccc(-c2ccc(CNc3nc(-c4ccccn4)nnc3-c3ccccc3)cc2)cc1 | – | 9.52 µM
27 | Cc1ccc(NC(=O)c2cc(-c3ccccc3)on2)cn1 | -0.441% (inactive) | –
28 | c1ccc(-c2cnc(Nc3nc(-c4ccccn4)nnc3-c3ccccc3)s2)cc1 | 1.03% (inactive) | –
29 | CC(C)(C)CCNC(=O)c1cc(-c2ccccc2)on1 | – | 8.89 µM
30 | CC1CN(Cc2ccc(O)c3ncccc23)CC(C)O1 (configuration not stated) | -40% (inactive) | –
31 | c1ccc(-c2nnc(-c3ccccn3)nc2NCCCN2CCOCC2)cc1 | – | 26.1 µM
32 | O=C(c1cc(-c2ccccc2)on1)N1CCc2cccnc21 | -8.92% (inactive) | –
33 | O=C(Nc1ncc(-c2ccccc2)o1)c1cc(-c2ccccc2)on1 | -19.3% (inactive) | –
34 | c1ccc(-c2nnc(-c3ccccn3)nc2NCC2CCCCC2)cc1 | – | 9.8 µM
35 | N#CC1(c2ccccc2)CCN(Cc2ccc(O)c3ncccc23)CC1 | -19.9% (inactive) | –
36 | OCC1CCN(c2nc(-c3ccccn3)nnc2-c2ccccc2)CC1 | 37.3% (inactive) | –
37 | c1ccc(-c2nnc(-c3ccccn3)nc2NCCN2CCOCC2)cc1 | – | 19.4 µM
38 | Cc1ccccc1CNc1nc(-c2ccccn2)nnc1-c1ccccc1 | – | 7.8 µM
39 | Cc1ccccc1CNC(=O)c1cc(-c2ccccc2)on1 | 15.4% (inactive) | –
40 | Cc1cccc(CNC(=O)c2cc(-c3ccccc3)on2)c1 | -17.5% (inactive) | –
41 | C[C@@H](Nc1nc(-c2ccccn2)nnc1-c1ccccc1)c1ccccc1 | – | 8.05 µM
42 | Cc1cccc(NC(=O)c2cc(-c3ccccc3)on2)n1 | – | > 38 µM (inactive)
43 | OCCCNc1nc(-c2ccccn2)nnc1-c1ccccc1 | – | 23.9 µM
44 | O=C(Nc1cn2ccccc2n1)c1cc(-c2ccccc2)on1 | -9.98% (inactive) | –

Row | Structure (SMILES) | activation [1] | AC40 [2]
45 | Cc1cccc(Nc2nc(-c3ccccn3)nnc2-c2ccccc2)n1 | – | 27.2 µM
46 | C[C@@H](Nc1nc(-c2ccccn2)nnc1-c1ccccc1)C1CCCCC1 | – | 7.81 µM
47 | c1ccc(CCNc2nc(-c3ccccn3)nnc2-c2ccccc2)cc1 | – | 10.6 µM
48 | Cc1ccc(Nc2nc(-c3ccccn3)nnc2-c2ccccc2)cn1 | – | 24.3 µM
49 | O=C(NCCN1CCOCC1)c1cc(-c2ccccc2)on1 | – | 9.15 µM
50 | CCCCNC(=O)c1cc(-c2ccccc2)on1 | – | 3.76 µM
51 | O=C(Nc1ncc2ccccc2n1)c1cc(-c2ccccc2)on1 | – | > 38 µM (inactive)
52 | O=C(NC1Cc2ccccc2C1)c1cc(-c2ccccc2)on1 | – | > 38 µM (inactive)
53 | CN1CCN(c2nc(-c3ccccn3)nnc2-c2ccccc2)CC1 | – | 25 µM
54 | CC(C)(C)OC(=O)N1CCN(Cc2ccc(O)c3ncccc23)CC1 | -18.7% (inactive) | –
55 | O=C(NCc1ccccc1)c1cc(-c2ccccc2)on1 | – | > 38 µM (inactive)
56 | c1ccc(-c2nnc(Nc3nc(-c4ccccn4)nnc3-c3ccccc3)s2)cc1 | – | > 38 µM (inactive)
57 | c1ccc(-c2nnc(-c3ccccn3)nc2N2CCC(N3CCOCC3)CC2)cc1 | – | 21 µM
58 | c1ccc(-c2nnc(-c3ccccn3)nc2NCC2CC2)cc1 | – | 24 µM
59 | OCC1CCN(Cc2ccc(O)c3ncccc23)CC1 | -24% (inactive) | –
60 | CN(C)c1nc(-c2ccccn2)nnc1-c1ccccc1 | – | 24.5 µM
61 | C=CCNc1nc(-c2ccccn2)nnc1-c1ccccc1 | – | 26.5 µM
62 | c1ccc(-c2nnc(-c3ccccn3)nc2NCc2cccnc2)cc1 | – | 25.9 µM
63 | Cn1c(-c2ccccc2)cnc1Nc1nc(-c2ccccn2)nnc1-c1ccccc1 | 11.2% (inactive) | –
64 | O=C(NCCN1CCCCC1)c1cc(-c2ccccc2)on1 | 15.3% (inactive) | –
65 | Cc1ccc(CNc2nc(-c3ccccn3)nnc2-c2ccccc2)cc1 | – | 11.4 µM
66 | Cc1ccc(CNc2nc(-c3ccccn3)nnc2-c2ccccc2)cc1C | – | 6.44 µM

Row | Structure (SMILES) | activation [1] | AC40 [2]
67 | COc1cccc(CNc2nc(-c3ccccn3)nnc2-c2ccccc2)c1 | – | 10.7 µM
68 | O=C(NCCCO)c1cc(-c2ccccc2)on1 | – | 5.66 µM
69 | C[C@H](Nc1nc(-c2ccccn2)nnc1-c1ccccc1)C1CCCCC1 | – | 9.72 µM
70 | c1ccc(-c2cccc(CNc3nc(-c4ccccn4)nnc3-c3ccccc3)c2)cc1 | – | 10.1 µM
71 | CC(C)(C)c1ccc(CNc2nc(-c3ccccn3)nnc2-c2ccccc2)cc1 | – | 20.6 µM
72 | c1ccc(-c2nnc(-c3ccccn3)nc2Nc2nc3ccccc3s2)cc1 | 21.8% (inactive) | –
73 | O=C(NCCCn1ccnc1)c1cc(-c2ccccc2)on1 | – | 4.5 µM
74 | COc1ccc(CNc2nc(-c3ccccn3)nnc2-c2ccccc2)cc1 | – | 9.43 µM
75 | Cc1ccc(CNC(=O)c2cc(-c3ccccc3)on2)cc1 | -26.7% (inactive) | –
76 | O=C(c1cc(-c2ccccc2)on1)N1CCC(CO)CC1 | -15.4% (inactive) | –
77 | Oc1ccc(CN2CCc3ccccc3C2)c2cccnc12 | -30.4% (inactive) | –
78 | O=C(Nc1ccc2ccccc2n1)c1cc(-c2ccccc2)on1 | -19.3% (inactive) | –
79 | c1ccc(-c2nnc(-c3ccccn3)nc2NCCc2ccccn2)cc1 | – | 24.3 µM
80 | O=C(Nc1cnc2ccccc2c1)c1cc(-c2ccccc2)on1 | 14% (inactive) | –
81 | O=C(NCCCCO)c1cc(-c2ccccc2)on1 | – | 1.29 µM
82 | c1ccc(-c2nnc(-c3ccccn3)nc2NCc2ccccn2)cc1 | – | 15.9 µM
83 | O=C(NCC1CC1)c1cc(-c2ccccc2)on1 | – | 3.19 µM
84 | c1ccc(-c2nnc(-c3ccccn3)nc2N2CCC(c3ccccc3)C2)cc1 (configuration not stated) | – | 18.7 µM
85 | O=C(NC1CCc2ccccc2C1)c1cc(-c2ccccc2)on1 (configuration not stated) | -15.1% (inactive) | –
86 | Oc1ccc(CNC2Cc3ccccc3C2)c2cccnc12 | -38.8% (inactive) | –
87 | c1ccc(-c2nnc(-c3ccccn3)nc2N2CCN(c3ccncc3)CC2)cc1 | – | 22.9 µM
